bCat KO growth: beta-catenin-lacking colon tumor cell growth suppression; HCT116 beta-catenin knockout viability, CellTiter-Glo, 60 h; hits give low values; viability, % at 10 µM; hit rate 1.5% among 140,000;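 active means viability at or under a set limit, the compound median less 4 SD, cut at about 6% in these data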;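 further: 0% = Hyamine 1622 control at 20 µM and 100% = untreated cell control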
HCT116 PTEN-null: PTEN-deleted cell growth suppression; HCT116 PTEN-null viability, CellTiter-Glo, 60 h; hits give low values; viability, % at 10 µM; hit rate 1.2% among 140,000; AID 827;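 active means viability at or below a set limit, 4 SD under the median of all tested compounds, cut at about 3.7% in these data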;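 further: PTEN knockout HCT116 line with beta catenin targeted HCT116 as companion control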
PMI act satM6P: PMI (human) activation, high substrate; P34949; coupled PMI enzyme assay, resazurin fluorescence, 20 min; hits give high values; 1 = untreated enzyme, 0 = substrate-free blank; activation factor at 20 µM; hit rate 0.34% among 190,000; AID 1216;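 active means activation factor of 2 or more at 20 µM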
Target sequence (P34949 whole entry, looked up): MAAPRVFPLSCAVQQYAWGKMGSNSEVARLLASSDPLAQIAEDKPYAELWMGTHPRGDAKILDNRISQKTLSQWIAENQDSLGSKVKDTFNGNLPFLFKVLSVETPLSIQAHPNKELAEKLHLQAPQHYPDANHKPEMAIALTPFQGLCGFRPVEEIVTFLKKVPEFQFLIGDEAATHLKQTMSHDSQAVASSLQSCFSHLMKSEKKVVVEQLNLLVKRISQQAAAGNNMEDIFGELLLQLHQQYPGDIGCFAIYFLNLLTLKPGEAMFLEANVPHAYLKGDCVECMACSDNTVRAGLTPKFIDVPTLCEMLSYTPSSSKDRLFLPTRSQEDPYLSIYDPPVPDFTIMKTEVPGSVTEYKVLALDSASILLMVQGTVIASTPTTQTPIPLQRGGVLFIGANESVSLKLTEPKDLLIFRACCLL
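Test system: human PMI in coupled enzyme assay; Input: PMI at 15 ng/mL final; Medium: HEPES buffer, pH 7.4; Schedule: 20 min incubation at room temperature; Technique: resorufin fluorescence at Ex 544/Em 590 nm; Compound: 20 µM single dose; Probe or stimulus: Near-saturating mannose-6-phosphate, 1.0 mM.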
Lmaj promast: reduces viability of Leishmania major promastigotes; resazurin fluorescence viability; inhibition, % at 10 µM; hit rate 9% among 200,000; in the data active means inhibition above about 50%;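 further: promastigotes grown with compound for 44 hours at 28 °C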
PMI act: phosphomannose isomerase (human) activation. P34949. activation factor at 20 µM. hit rate 0.005% among 190,000. purified human PMI, coupled resazurin fluorescence, 20 min; hits give high values; 1 = vehicle control, 0 substrate-free wells. AID 1214;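 active means activation factor of 2 or more at 20 µM, relative to plate controls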
The depositor's hits bear a star; nt = no result shown. Shown are actives, neighbours in structure and some others; about 9.6% of the full set was active somewhere.

SMILES | bCat KO growth | HCT116 PTEN-null | PMI act satM6P | Lmaj promast | PMI act
COC(=O)c1ccc2c(c1)C(C)(C)C(/C=C/c1ccccc1O)=[N+]2C | 2.4* | 1.8* | 1.1 | 100.6* | 0.6
O=C(NCCCn1ccnc1)c1cc2c(s1)CCCCC2 | 76.1 | 80.9 | 1 | 59.9* | 1
COC(=O)c1cc(C(=O)Nc2ccc(S(=O)(=O)NC(C)(C)C)cc2)cc([N+](=O)[O-])c1 | 85.2 | 86.0 | 1 | 99.3* | 1
CC(C)COC(=O)c1ccc2c(c1O)C(=O)c1ccccc1C2=O | 37.6 | 26.4 | 1.2 | 8.2 | 1
Clc1ccc(-c2cn3cccnc3n2)cc1Cl | 88.7 | 83.8 | 2* | -5.8 | 1.5
Cc1cc(NCCN2CCOCC2)n2c(nc3ccccc32)c1C#N | 93.9 | 91.4 | 0.9 | 4.0 | 0.8
CCCCNc1ccc2nsnc2c1[N+](=O)[O-] | 93.2 | 101.0 | 1.1 | -6.2 | 1
COc1ccccc1N(CC(=O)NCc1ccccc1)C(=O)CCC(=O)Nc1cc(C)ccn1 | 92.7 | 97.8 | 0.9 | -2.6 | 1
Cc1cc(C)nc(N/N=C/c2ccccc2OCc2ccc(Cl)cc2)n1 | 57.5 | 50.2 | 1.1 | 12.4 | 1.2
O=C(COC(=O)c1ccc(Cl)nc1)Nc1ccc2c(c1)OCO2 | nt | nt | 1 | -7.0 | 1
O=C(CNCc1cccs1)Nc1ccc(N2CCCCCC2)cc1 | nt | nt | 0.7 | 50.9* | 0.9
COc1ccccc1-n1c(-c2cn(C)nc2C)n[nH]c1=S | 95.2 | 96.6 | 1.1 | -3.0 | 1.1
COCc1cc(C)nc(Oc2ccccc2)c1C#N | nt | nt | 0.9 | -8.9 | 0.9
O=C(NC1=NCCS1)c1sc2cc(Cl)cc(Cl)c2c1Cl | 92.5 | 85.1 | 1 | 75.8* | 1.2
O=C(CN(c1ccc(F)cc1)S(=O)(=O)c1ccc2c(c1)OCCO2)N1CCOCC1 | 102.5 | 93.7 | 0.8 | -5.4 | 0.9
CCN(c1ccccc1)S(=O)(=O)c1ccc(OC)c(OC)c1 | 100.4 | 106.3 | 0.9 | -4.8 | 0.9
O=C(NNC(=S)Nc1ccc(Cl)c(Cl)c1)c1ccccn1 | nt | nt | 1.3 | 96.0* | 1.1
O=C(N/N=C(\c1ccccc1)c1ccccn1)c1cccc([N+](=O)[O-])c1 | nt | nt | 1.2 | 100.2* | 1.1
COc1ccc(S(=O)(=O)Nc2ccccc2OC)cc1NC(=O)Cc1cccs1 | 94.5 | 84.4 | 1.1 | 100.3* | 0.9
Cc1ccc(C)c(N(CC(=O)NCc2ccc3c(c2)OCO3)C(=O)CCC(=O)Nc2ccccn2)c1 | 83.5 | 79.0 | 1 | 56.3* | 1
COc1cccc(N/C(SCc2cccc([N+](=O)[O-])c2)=C(/C#N)C(N)=O)c1 | nt | nt | 0.9 | 94.5* | 0.9
Cc1cccc(NC(=O)CSc2nnc(Cn3cnc4ccccc43)o2)c1 | 91.5 | 102.0 | 0.9 | -6.6 | 0.9
CCOCCCNC(=S)N1CCCN(c2nc3c(C)c(C)ccc3cc2C#N)CC1 | nt | nt | nt | 12.5 | nt
COc1ccc(S(=O)(=O)NCCCN2CCOCC2)c2ccccc12 | 78.4 | 86.7 | 0.9 | 91.8* | 0.8
CN1CCN(S(=O)(=O)c2ccc(N3CCc4ccccc4C3)nc2)CC1 | nt | nt | 0.9 | 94.5* | 1
SMILES | bCat KO growth | HCT116 PTEN-null | PMI act satM6P | Lmaj promast | PMI act
Fc1ccccc1OCCCCCN1CCCC1 | 19.8 | 18.9 | 1 | 71.5* | 0.9
CCOC(=O)N1CCN(C(=O)CSCc2ccccc2)CC1 | 101.5 | 100.7 | 1.1 | 51.4* | 1
O=C(Nc1ccc(Br)cc1)c1ccc(Br)c(S(=O)(=O)Nc2cccnc2)c1 | 88.1 | 88.6 | 1 | 72.7* | 0.9
CCOC(=O)c1ccc(N=c2sc(C(=O)OC)cc(=O)n2-c2ccc(C(=O)OCC)cc2)cc1 | 3.3* | 3.9 | 1 | 99.6* | 1
Cc1onc(-c2c(F)cccc2Cl)c1C(=O)NC1CCSC1=O (stereo not given) | 87.9 | 87.7 | 1.1 | -0.7 | 1.1
Clc1ccc(CNc2ccc3nnc(-c4ccccc4)n3n2)cc1 | 50.9 | 46.8 | 1 | -3.4 | 1
N=C1C(c2ccccc2)=C(O)CN1CCO | nt | nt | 1 | -8.1 | 1
Cc1ccc2[nH]c(=O)c(CN(CC3CCCO3)S(=O)(=O)c3c(C)ccc4nsnc34)cc2c1 (stereo not given) | 71.6 | 67.3 | 0.9 | 95.0* | 1

Bioassay records as filed in PubChem.
